MrgX1 agonist – agonists of human MrgX1 receptor. MrgX1-HEK293 cells, Fluo-4 calcium fluorescence, agonist mode; stronger effect = higher value. B-score at 10 µM. actives 0.44% (n = 310,000). AID 588627;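 active means calcium response B-score plate-corrected fluorescence ratio at least 3 library SD, with starting fluorescence B-score inside 5 SD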
Target sequence (Q96LB2 whole entry, looked up): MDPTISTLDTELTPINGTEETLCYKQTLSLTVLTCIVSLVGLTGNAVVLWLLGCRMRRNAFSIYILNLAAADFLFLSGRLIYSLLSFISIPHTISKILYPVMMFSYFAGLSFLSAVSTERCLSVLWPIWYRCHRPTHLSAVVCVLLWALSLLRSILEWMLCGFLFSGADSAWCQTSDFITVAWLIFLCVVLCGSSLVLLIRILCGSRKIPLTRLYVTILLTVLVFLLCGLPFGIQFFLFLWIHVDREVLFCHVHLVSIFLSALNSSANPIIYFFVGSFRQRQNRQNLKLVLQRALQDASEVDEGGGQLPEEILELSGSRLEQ
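System: HEK293 cells stably expressing human MrgX1 receptor; Dosing: test compound in the initial addition of three; Schedule: overnight plating, then 30 min 37 °C plus 30 min room-temperature dye loading; Detection: kinetic calcium dye fluorescence, Fluo-4 NW; Controls: per-plate positive and negative controls for Z′ factor.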
RGS4 inh – human RGS4 inhibition | actives 0.45% (n = 310,000) | HEK293 M3R/RGS4 inducible, Fluo-4 calcium flux; stronger effect = higher value; triggered by carbachol at its EC20 | B-score at 10 µM | P49798;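 active means B-score, a plate-corrected calcium signal, over three deviations above library mean, with baseline fluorescence within five deviations of library mean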;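 further: RGS4 expression induced by doxycycline in cells with stable M3 receptor; B-score is computed from the integrated fluorescence ratio over baseline after carbachol; higher B-score means a larger calcium signal and so more RGS4 inhibition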
Target sequence (P49798 whole entry, looked up): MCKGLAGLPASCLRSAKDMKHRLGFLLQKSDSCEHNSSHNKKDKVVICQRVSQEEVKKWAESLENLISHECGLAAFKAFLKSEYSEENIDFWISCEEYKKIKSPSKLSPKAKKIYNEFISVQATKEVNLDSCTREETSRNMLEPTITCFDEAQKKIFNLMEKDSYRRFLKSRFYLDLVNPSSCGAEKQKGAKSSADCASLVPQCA
MrgX1 antagonist – antagonists of human MrgX1 receptor. MRGX1-HEK293 calcium flux, Fluo-4, BAM8-22 antagonism; stronger effect = lower value. B-score at 10 µM. actives 1.3% (n = 310,000). AID 588676;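 active means calcium-response B-score plate-corrected more than 3 library SD below zero, starting fluorescence within 5 deviations, no agonist response on first addition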;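 further: peak minus trough fluorescence over baseline after final BAM8-22 challenge near maximal dose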
RGS4 pot – RGS4 potentiation or activation; AID 463111; HEK293 M3R/inducible RGS4, carbachol calcium flux Fluo4; stronger effect = lower value; B-score at 10 µM; actives 0.92% (n = 310,000);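 active means B-score of the integrated calcium signal more than 4 SD below the library mean, with starting fluorescence not abnormally high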;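 further: negative B-score means reduced calcium response which marks RGS4 activation or potentiation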
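Material: Inducible-RGS4 HEK293 cells carrying M3 receptor; also added: carbachol at ECmax as muscarinic agonist stimulus; incubation: compound preincubation 20 min at room temperature before agonist; signal: Fluo4-AM (2 µM) calcium-flux fluorescence, kinetic read; measure: integrated calcium ratio converted to B score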
MrgX1 PAM – human MrgX1 positive allosteric modulation, primary screen | MrgX1-HEK293, Fluo-4 calcium flux, FDSS; stronger effect = higher value | actives 0.63% (n = 310,000) | B-score at 10 µM | AID 588675 | Q96LB2;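 active means plate-corrected calcium response at least 3 library SD above typical, normal starting fluorescence, not activating the receptor alone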;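 further: compound read alongside a low EC10 to EC30 dose of BAM8-22 agonist; peak minus trough fluorescence over baseline measured at the second addition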
MrgX1 antag conf – reconfirmed antagonist of human MrgX1 receptor signaling; MrgX1-HEK293, BAM8-22 calcium flux, Fluo-4; stronger effect = lower value; remaining BAM8-22 calcium response % of control (stronger effect = lower value), % at 10 µM; actives 19% (n = 2,300); shares compounds with MrgX1 antagonist;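 active means remaining agonist calcium response no higher than 100% minus 3 SD of agonist-only control wells, with starting fluorescence near control levels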;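 further: agonist BAM8-22 given at a near maximal EC90 to ECmax level; peak minus minimum fluorescence divided by baseline after agonist addition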
HEK293 Ca flux – MrgX1 antagonist counter-screen hit in parental HEK293 cells; shares compounds with MrgX1 antagonist; Fluo-4 calcium fluorescence, FDSS; fluorescence ratio F(max-min)/F0 at 10 µM; actives 2% (n = 4,000); AID 624111;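 active means duplicate-averaged calcium fluorescence ratio at least three times the standard deviation of buffer wells, a nonspecific response in parental cells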
HEK293 Ca counter – counter-screen for MrgX1 allosteric activators: effect in parental HEK293 cells | shares compounds with MrgX1 antagonist | parental HEK293 calcium flux, Fluo-4 fluorescence ratio; stronger effect = higher value | fluorescence ratio F(max-min)/F0 at 10 µM | actives 0.4% (n = 4,000) | AID 624114;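 active means calcium fluorescence ratio, averaged over duplicates, at least 3 SD of the buffer-well ratio, meaning a nonspecific response in receptor-free cells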;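 further: untransfected parental HEK293 lacking MrgX1 used as counterscreen for MrgX1 allosteric activators; fluorescence change taken during the second addition on a kinetic imager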
HEK293 Ca cntr2 – MrgX1 activator counter-screen hit in parental HEK293 cells. actives 8.7% (n = 4,000). fluorescence ratio F(max-min)/F0 at 10 µM. Fluo-4 calcium fluorescence (FDSS); stronger effect = higher value. shares compounds with MrgX1 antagonist;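 active means calcium fluorescence ratio at least three times the spread of buffer wells, meaning a non-specific response in parental cells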
Numbers stand for hits; - = inactive; . = not tested or not shown. Compounds with a hit are over-represented: about 3.5% of the library has one in this group of screens.

SMILES	MrgX1 agonist	RGS4 inh	MrgX1 antagonist	RGS4 pot	MrgX1 PAM	MrgX1 antag conf	HEK293 Ca flux	HEK293 Ca counter	HEK293 Ca cntr2
Oc1cc(O)cc(-c2cc3ccc(O)cc3o2)c1	-	-	-5.97	-	-	-	-	-	-
COc1cccc(C(=O)Nc2cccc(-c3nnc(-c4ccco4)o3)c2)c1	-	-	-5.51	-	-	59.6%	-	-	-
COc1ccc(NC(=O)c2ccccc2NC(=O)c2ccco2)c(OC)c1	-	-	-	-	-	.	.	.	.
Cc1ccc(Cl)cc1NS(=O)(=O)N1CCOCC1	-	-	-	-	-	.	.	.	.
O=C(C[n+]1cc[nH]c1)c1ccc(Cl)cc1	-	-	-	-	-	.	.	.	.
Cn1c(=O)n(CCC(=O)O)c2ccccc21	-	-	-	-	-	.	.	.	.
O=S(=O)(NCC1(N2CCOCC2)CCCCC1)c1ccccc1Cl	-	-	-	-	-	.	.	.	.
Cc1ccc(C(=O)NNC(=O)c2cccc(C)c2)cc1	-	-	-	-	-	.	.	.	.
CN(Cc1ccccc1)CC1CCCN(CCc2ccccc2F)C1 (stereo not given)	-	-	-	-	-	.	.	.	.
CCCN(CCC)CCCNC(=O)c1cc2c(=O)n(CC)c3ccccc3c2s1	-	-	-	-	-	.	.	.	.
COc1ccc(C(=O)N2CCOC2CNC(=O)C(=O)NCc2ccc(F)cc2)cc1 (stereo not given)	-	-	-5.1	-	-	-	-	-	-
COc1ccccc1N1CCN(C2CCCN(C(=O)CCC(C)=O)C2)CC1 (stereo not given)	-	-	-	-	-	.	.	.	.
CCCC(=O)Nc1nc(-c2ccc(OC)cc2)cs1	-	-	-	-	-	.	.	.	.
COc1ccc(C(=O)Nc2nnc(-c3ccccc3)o2)cc1OC	-	-	-	-	-	.	.	.	.
COc1ccc(N2CCN(C(=O)c3sc4ncn(CC(=O)N5CCCCC5C)c(=O)c4c3C)CC2)cc1 (stereo not given)	-	-	-	-	-	.	.	.	.
CCn1c2ccccc2c2c3ncc4cccn4c3ccc21	-	-	-5.8	-	-	78%	-	-	-
CC(C(=O)NCC1(c2ccccc2)CCCC1)N1CCOCC1 (stereo not given)	-	-	-	-	-	.	.	.	.
O=C(COc1ccc(S(=O)(=O)N2CCCC2)cc1)N1CCCC1	-	-	-	-	-	.	.	.	.
Cc1nn(-c2ccccc2)c2[nH]c(=O)c(CNCc3ccc4c(c3)OCO4)cc12	-	-	-	-	-	.	.	.	.
CC(=O)CCc1oc2ccc(C)cc2c1-c1ccc(C)o1	-	-	-	-	-	.	.	.	.
COc1ccc(Cl)cc1NC(=O)CSc1nc(=O)n(CCN(C)C)c2c1CCCC2	-	-	-	-	-	.	.	.	.
O=C(Oc1ccc(-c2nnco2)cc1)N1CCOCC1	-	-	-5.04	-	-	-	-	-	-
FC(F)Oc1ccc(NC(=S)NCc2cccnc2)cc1	-	-	-6.2	-	-	83%	-	-	-
Cc1cc(C(=O)COc2ccccc2C(N)=O)c(C)n1CC1CCCO1 (stereo not given)	-	-	-4.7	-	-	71%	-	-	-
Cc1ccccc1OCCCN1CCCC1	-	-	-7.22	-	-	-	-	-	-
SMILES	MrgX1 agonist	RGS4 inh	MrgX1 antagonist	RGS4 pot	MrgX1 PAM	MrgX1 antag conf	HEK293 Ca flux	HEK293 Ca counter	HEK293 Ca cntr2
CC(=O)c1cccc(NC(=O)Oc2ccccc2)c1	-	-	-7.77	-	-	-	-	-	-
COc1ccc(Br)c(C(=O)NCC2CCCCC2)c1	-	-	-	-	-	.	.	.	.
C=CCc1cc(Cl)ccc1OC(=O)Nc1cccc(Cl)c1	-	-	-	-	-	.	.	.	.
COc1ccccc1NC(=O)Nc1nc(CC(=O)NCc2c(F)cccc2F)cs1	-	-	-	-	-	.	.	.	.
CN(CC(=O)Nc1ccc(F)c(F)c1)S(=O)(=O)c1cccc2nsnc12	-	-	-10.2	-	-	-	-	-	-
CCCOC(=O)c1cc(=O)[nH]c2ccccc12	-	-	-4.7	-	-	-	-	-	-
CC(C)c1ccc(NC(=O)COc2ccc(F)cc2C(=O)c2cnn(-c3ccccc3)c2)cc1	-	-	-5.3	-	-	-	-	-	-
Cn1c(SCC(=O)c2cc(Cl)c(Cl)s2)nnc1-c1ccco1	-	-	-4.78	-	-	-	-	-	-
COc1ccc(C2c3c(-c4ccccc4O)n[nH]c3C(=O)N2Cc2ccco2)cc1OC (stereo not given)	-	-	-	-	-	.	.	.	.
S=C(NCc1cccnc1)Nc1ccc(Oc2ccccc2)cc1	-	-	-	-	-	.	.	.	.
CC(CCc1ccccc1)NC(=O)COC(=O)c1ccc(NC(=O)CC#N)cc1 (stereo not given)	-	-	-	-	-	.	.	.	.
OCCNc1nc(Nc2ccccc2O)nc(N2CCCC2)n1	-	-	-	-	-	.	.	.	.
CCOC(=O)c1cc2occc2n1CCCN1C(=O)c2ccccc2C1=O	-	-	-6.14	-	-	-	-	-	-
Cc1cc(C)cc(N(CC(=O)N2CCc3ccccc32)S(=O)(=O)c2c(C)noc2C)c1	-	-	-7.25	-	-	-	-	-	-
COc1cc(/C=N/NC(=S)Nc2cccc(S(=O)(=O)N(C)C)c2)ccc1O	-	-	-	-	-	.	.	.	.
Cn1c(=O)c(=O)n(C)c2cc(S(=O)(=O)N3CCCC3C(=O)Nc3ccc(F)cc3)ccc21 (stereo not given)	-	-	-	-	-	.	.	.	.
CCC(C(=O)Nc1c2c(nn1C(C)(C)C)CS(=O)(=O)C2)c1ccccc1 (stereo not given)	-	-	-8.1	-	-	-	-	-	-
CC(=O)Nc1ccc(-c2csc(NC(=O)C3CSC4(C)CCC(=O)N34)n2)cc1 (stereo not given)	-	-	-	-	-	.	.	.	.
COC(=O)C1=C(N)Oc2cc(C)n(Cc3cccnc3)c(=O)c2C1c1cccc(OC)c1OC (stereo not given)	-	-	-13.1	-	-	-	-	-	-
O=C(COc1ncnc2sccc12)NC1CCCc2ccccc21 (stereo not given)	-	-	-7.4	-	-	80%	-	-	-

Bioassay records: PubChem, Johns Hopkins Ion Channel Center
